Data: ChEMBL document CHEMBL4842369, “Synthesis, structure-activity relationship and antiviral activity of indole-containing inhibitors of Flavivirus NS2B-NS3 protease” (Eur J Med Chem, 2021)
Activity calls are given as the source filed them. The calls are words filed in the database; no cut-off is given here.

Columns and labels:
Nonstructural protein 3 = Nonstructural protein 3 (Zika virus, UniProt A0A024AXB9); experiment: Inhibition of Zika virus recombinant NS2B (47 to 95 residues)/NS3 (1 to 177 residues) protease expressed in Escherichia coli BL21 using Bz-Nle-Lys-Lys-Arg-AMC as substrate preincubated for 10 mins by fluorescence-based biochemical assay
Summary of the method: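 ZIKV NS2B-NS3 protease at 1 nM, with 10 µM Bz-Nle-Lys-Lys-Arg-AMC in 20 mM HEPES pH 7.3 containing 0.05% Triton X-100. Compound at increasing concentrations in triplicate, pre-incubated with enzyme 10 min before substrate. Fluorescence (Ex 360/Em 460 nm) read every 30 s. IC50 from dose-response curve fit, 3 independent experiments, standard deviation.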

Genome polyprotein [1] = target: Genome polyprotein (dengue virus type 2, UniProt P29990); experiment: Inhibition of Dengue virus 2 NS2B (50 to 95 residues)/NS3 (1 to 182 residues) protease expressed in Escherichia coli BL21 using Bz-Nle-Lys-Lys-Arg-AMC as substrate preincubated for 10 mins by fluorescence-based biochemical assay
Summary of the method: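 Recombinant DENV-2 NS2B-NS3 protease assayed like the ZIKV protease. Bz-Nle-Lys-Lys-Arg-AMC substrate, compound pre-incubated with enzyme 10 min, fluorescence monitored at Ex 360/Em 460 nm. IC50 from dose-response fit of triplicate samples at increasing concentrations.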

Genome polyprotein [2] = target: Genome polyprotein (West Nile virus, UniProt P06935); experiment: Inhibition of West Nile virus NS2B (49 to 96 residues)/NS3 (2 to 184 residues) protease expressed in Escherichia coli BL21 using Bz-Nle-Lys-Lys-Arg-AMC as substrate preincubated for 10 mins by fluorescence-based biochemical assay
Summary of the method: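 Recombinant WNV NS2B-NS3 protease, tested in the same way as the Zika protease assay. Compound was preincubated with enzyme for 10 min before Bz-Nle-Lys-Lys-Arg-AMC was added. Hydrolysis was followed as AMC fluorescence (Ex 360/Em 460 nm) read every 30 s. IC50 was derived by dose-response curve fitting.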

Zika virus = experiment: Antiviral activity against Zika virus infected in human U87 cells assessed as reduction in infectious virus in supernatant by measuring infection of Vero cells incubated with supernatant of viral infected U87 cells and measured following infection of supernatants with Vero cells for 7 days by MTT assay; assay type: functional; settings: U-87 MG, 168 h, time 7 day
Summary of the method: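 U87 cells (2×10^4/well) in DMEM with 2% FBS, infected with ZIKV FLR strain (passage-3 stock) at MOI 0.01 for 1 h, then PBS-washed. Compound added in triplicate, 2 days at 37 °C. Half-log dilutions of supernatant put on Vero monolayers in quadruplicate for 7 days. CPE by microscopy then MTT. TCID50 from highest dilution infecting 2/4 wells. At least 2 independent experiments.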

U-87 MG = experiment: Cytotoxicity against human U87 cells assessed as inhibition of growth by MTT assay; assay type: cell-based; settings: u-87mg atcc
[3] = target: Genome polyprotein (dengue virus type 2) (UniProt P29990); experiment: Competitive inhibition of Dengue virus 2 NS2B (50 to 95 residues)/NS3 (1 to 182 residues) protease expressed in Escherichia coli BL21 using increased concentration of Bz-Nle-Lys-Lys-Arg-AMC substrate
Summary of the method: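 Steady-state kinetics. Initial velocities were measured across a range of inhibitor concentrations and substrate levels. […] Fluorescence was read at Ex 360/Em 460 nm. An IC50 was fitted at each substrate level and plotted against substrate concentration to assign the mode of inhibition.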

Chain of Nonstructural protein 3 (A0A024AXB9 whole entry, the tested form may be a part): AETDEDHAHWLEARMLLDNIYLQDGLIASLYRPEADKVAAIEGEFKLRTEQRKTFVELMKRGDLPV
Chain of Genome polyprotein (West Nile virus, UniProt P06935) (P06935 1371-1501 limits assumed): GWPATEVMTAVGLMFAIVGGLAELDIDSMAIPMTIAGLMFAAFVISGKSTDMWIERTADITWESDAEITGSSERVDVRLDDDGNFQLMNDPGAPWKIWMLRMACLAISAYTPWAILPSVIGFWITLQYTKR
Chain of Genome polyprotein (West Nile virus, UniProt P06935) (P06935 1502-2120 limits assumed): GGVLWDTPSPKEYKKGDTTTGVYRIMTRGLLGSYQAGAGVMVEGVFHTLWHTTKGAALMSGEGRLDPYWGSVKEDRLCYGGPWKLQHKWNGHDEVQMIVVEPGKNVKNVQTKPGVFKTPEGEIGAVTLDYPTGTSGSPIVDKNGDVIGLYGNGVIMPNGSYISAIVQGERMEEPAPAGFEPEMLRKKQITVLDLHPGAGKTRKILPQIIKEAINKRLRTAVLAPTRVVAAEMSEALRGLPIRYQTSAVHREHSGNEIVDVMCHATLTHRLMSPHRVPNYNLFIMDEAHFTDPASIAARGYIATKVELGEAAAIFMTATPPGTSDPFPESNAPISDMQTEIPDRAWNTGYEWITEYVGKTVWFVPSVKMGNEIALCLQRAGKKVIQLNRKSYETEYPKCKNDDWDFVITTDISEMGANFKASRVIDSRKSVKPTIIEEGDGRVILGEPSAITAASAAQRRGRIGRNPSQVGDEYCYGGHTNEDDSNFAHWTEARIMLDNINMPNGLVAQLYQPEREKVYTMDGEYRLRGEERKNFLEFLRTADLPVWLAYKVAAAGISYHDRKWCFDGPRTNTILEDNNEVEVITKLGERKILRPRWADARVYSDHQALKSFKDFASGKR

Structure (SMILES)	IC50 (Nonstructural protein 3) [µM]	other results
N#Cc1ccc(-c2ccc3[nH]c(C(=O)NCC4CCNCC4)cc3c2)cc1	9.2	
O=C(NCC1CCNCC1)c1c[nH]c2cc(-c3ccncc3)ccc12	0.39	
NC(=O)c1ccc(-c2ccc3cc(C(=O)NCC4CCNCC4)[nH]c3c2)cc1	7.1	
O=C(NCC1CCNCC1)c1cc2ccc(-c3ccccc3)cc2[nH]1	9.4	
N#Cc1cccc(-c2ccc3[nH]c(C(=O)NCC4CCNCC4)cc3c2)c1	30.5	
COc1cc(-c2ccc3c(C(=O)NCC4CCNCC4)c[nH]c3c2)cc(OC)c1OC	> 50	
CC(C)(C)c1ccc(-c2ccc3c(ccn3Cc3ccc(-c4ccncc4)cc3)c2)cc1	> 50	
O=C(NCC1CCNCC1)c1c[nH]c2nc(-c3ccc(C(F)(F)F)cc3)ccc12	18.1	
O=C(NCC1CCNCC1)c1cc2cc(-c3ccc(-c4ccoc4)cc3)ccc2[nH]1	0.87	
O=C(NCC1CCNCC1)c1c[nH]c2nc(-c3ccncc3)ccc12	1.9	
O=C(NCC1CCNCC1)c1cc2ccc(C3=CCOCC3)cc2[nH]1	2.2	
O=C(NCC1CCNCC1)c1cc2cc(-c3ccc(N4CCCCC4)cc3)ccc2[nH]1	11.4	IC50 (Genome polyprotein [1]): 40.2 µM; IC50 (Genome polyprotein [2]): 31 µM
COc1cc(-c2ccc3[nH]cc(C(=O)NC4CCNCC4)c3c2)cc(OC)c1OC	> 50	
CC(C)(C)c1ccc(-c2ccc3c(C(=O)NCC4CCNCC4)c[nH]c3c2)cc1	5	IC50 (Genome polyprotein [1]): 30.4 µM; IC50 (Genome polyprotein [2]): 35.1 µM
O=C(NCC1CCNCC1)c1cc2ccc(-c3ccoc3)cc2[nH]1	0.32	IC50 (Genome polyprotein [1]): 1.6 µM; IC50 (Genome polyprotein [2]): 5.7 µM; EC68 (Zika virus): 1 µM; CC50 (U-87 MG): > 10 µM; Activity [3]: inactive
O=C(NCC1CCNCC1)c1c[nH]c2nc(-c3ccc(CN4CCCCC4)cc3)ccc12	0.45	IC50 (Genome polyprotein [1]): 9.2 µM; IC50 (Genome polyprotein [2]): 8.6 µM; EC68 (Zika virus): 10 µM; CC50 (U-87 MG): > 10 µM
O=C(NCC1CCNCC1)c1cc2cc(-c3ccncc3)ccc2[nH]1	37	
O=C(NCC1CCNCC1)c1c[nH]c2cc(-c3ccc(F)cc3)ccc12	> 50	
O=C(NCC1CCNCC1)c1cc2ccc(-c3ccc(F)cc3)cc2[nH]1	14.4	
O=C(NCC1CCNCC1)c1cc2ccc(-c3ccc(N4CCCCC4)cc3)cc2[nH]1	7.9	
N#Cc1ccc(-c2ccc3[nH]cc(C(=O)NC4CCNCC4)c3c2)cc1	> 50	
O=C(NCC1CCNCC1)c1cc2cc(-c3cccnc3)ccc2[nH]1	> 50	
O=C(NCC1CCNCC1)c1cc2ccc(-c3cccnc3)cc2[nH]1	27.2	

Structure (SMILES)	IC50 (Nonstructural protein 3) [µM]	other results
O=C(NCC1CCNCC1)c1cc2ccc(C3=CCNCC3)cc2[nH]1	21	
O=C(NCC1CCNCC1)c1cc2cc(-c3cn[nH]c3)ccc2[nH]1	6	
O=C(NCC1CCNCC1)c1cc2ccc(-c3ccc(CCO)cc3)cc2[nH]1	45.6	
O=C(NCC1CCNCC1)c1c[nH]c2cc(-c3ccccc3F)ccc12	> 50	
Cc1cc(C#N)ccc1-c1ccc2[nH]c(C(=O)NCC3CCNCC3)cc2c1	40.2	IC50 (Genome polyprotein [1]): > 50 µM; IC50 (Genome polyprotein [2]): > 50 µM
O=C(NCC1CCNCC1)c1cc2ccc(-c3ccncc3)cc2[nH]1	19.7	
N#Cc1ccc(-c2ccc3c(C(=O)NC4CCNCC4)coc3c2)cc1	> 50	
CC(C)(C)c1ccc(-c2ccc3[nH]c(C(=O)NCC4CCNCC4)cc3c2)cc1	7	
O=C(NCC1CCNCC1)c1cc2ccc(-c3cn[nH]c3)cc2[nH]1	0.99	IC50 (Genome polyprotein [1]): 10.3 µM; IC50 (Genome polyprotein [2]): 3.5 µM; EC68 (Zika virus): > 10 µM; CC50 (U-87 MG): > 10 µM
O=C(NCCC1CCNCC1)c1c[nH]c2cc(-c3ccncc3)ccc12	0.63	EC68 (Zika virus): 10 µM; CC50 (U-87 MG): > 10 µM
O=C(NCC1CCNCC1)c1c[nH]c2ccc(-c3ccc(F)cc3)cc12	> 50	
O=C(NCC1CCNCC1)c1cc2cc(-c3ccc(-c4ccsc4)cc3)ccc2[nH]1	1.1	
O=C(NCC1CCNCC1)c1cc2ccc(-c3ccc(N4CCNCC4)cc3)cc2[nH]1	5.6	
O=C(NC1CCNCC1)c1cc2ccc(-c3ccncc3)cc2[nH]1	9.8	
O=C(NCC1CCNCC1)c1c[nH]c2cc(-c3cccnc3)ccc12	1.1	
O=C(NCC1CCNCC1)c1cc2ccc(-c3ccc(Oc4ccccc4)cc3)cc2[nH]1	1.6	IC50 (Genome polyprotein [1]): 6.5 µM; IC50 (Genome polyprotein [2]): 6.6 µM; EC68 (Zika virus): 2.5 µM; CC50 (U-87 MG): > 10 µM
COc1ccc(-c2ccc3cc(C(=O)NCC4CCNCC4)[nH]c3c2)cc1	1	IC50 (Genome polyprotein [1]): 10.6 µM; IC50 (Genome polyprotein [2]): 20.1 µM
O=C(NCC1CCNCC1)c1c[nH]c2cc(-c3cn[nH]c3)ccc12	5.7	IC50 (Genome polyprotein [1]): 48.3 µM; IC50 (Genome polyprotein [2]): 42 µM
O=C(NCC1CCNCC1)c1cc2ccc(-c3ccc(CO)cc3)cc2[nH]1	3.1	EC68 (Zika virus): > 10 µM; CC50 (U-87 MG): > 10 µM
O=C(NCC1CCNCC1)c1c[nH]c2nc(-c3ccc(CN4CCOCC4)cc3)ccc12	0.6	EC68 (Zika virus): > 10 µM; CC50 (U-87 MG): > 10 µM
O=C(NCC1CCNCC1)c1cc2ccc(-c3ccsc3)cc2[nH]1	6.4	
O=C(NCC1CCNCC1)c1c[nH]c2cc(-c3ccc(CN4CCCCC4)cc3)ccc12	3.1	IC50 (Genome polyprotein [1]): 49.7 µM; IC50 (Genome polyprotein [2]): 32 µM; EC68 (Zika virus): 10 µM; CC50 (U-87 MG): > 10 µM
O=Cc1cccc(-c2ccc3[nH]cc(C(=O)NCC4CCNCC4)c3c2)c1	> 50	

Structure (SMILES)	IC50 (Nonstructural protein 3) [µM]	other results
O=C(NCC1CCNCC1)c1cc2cc(-c3ccc(N4CCNCC4)cc3)ccc2[nH]1	8.8	
O=C(NC1CCNCC1)c1c[nH]c2cc(-c3ccncc3)ccc12	1	IC50 (Genome polyprotein [1]): 10 µM; IC50 (Genome polyprotein [2]): 10.5 µM; EC68 (Zika virus): 10 µM; CC50 (U-87 MG): > 10 µM
CC(C)(C)c1ccc(-c2ccc3[nH]cc(C(=O)NCC4CCNCC4)c3c2)cc1	11	
NCc1ccc(-c2ccc3cc(C(=O)NCC4CCNCC4)[nH]c3c2)cc1	3.2	
O=C(NCC1CCNCC1)c1cc2cc(-c3ccc(CN4CCCCC4)cc3)ccc2[nH]1	4.7	
CC(C)(C)c1ccc(-c2ccc3c(c2)c(C(=O)NCC2CCNCC2)cn3CCCC2CCNCC2)cc1	14.6	
O=C(NCC1CCNCC1)c1cc2ccccc2[nH]1	24.6	
O=C(NCC1CCNCC1)c1c[nH]c2cc(-c3ccoc3)c(-c3ccoc3)cc12	0.37	IC50 (Genome polyprotein [1]): 3.1 µM; IC50 (Genome polyprotein [2]): 3.7 µM; EC68 (Zika virus): 3 µM; CC50 (U-87 MG): > 10 µM
O=C(NCC1CCNCC1)c1c[nH]c2cc(-c3ccc(-c4ccccc4)cc3)ccc12	4.2	EC68 (Zika virus): > 10 µM; CC50 (U-87 MG): > 10 µM
O=C(NCC1CCNCC1)c1c[nH]c2cc(-c3ccc(Cl)nc3)ccc12	42	
CC(C)(C)c1ccc(-c2ccc3c(ccn3Cc3ccc(-c4ccoc4)cc3)c2)cc1	> 50	
CC(C)(C)c1ccc(-c2ccc3cc(C(=O)NCC4CCNCC4)[nH]c3c2)cc1		IC50 (Genome polyprotein [1]): 15 µM; IC50 (Genome polyprotein [2]): 21.8 µM
NCc1ccc(-c2ccc3[nH]c(C(=O)NCC4CCNCC4)cc3c2)cc1	9.5	
O=C(NCC1CCNCC1)c1cc2cc(-c3ccc(N4CCCC4)cc3)ccc2[nH]1	3.4	
O=C(NCC1CCNCC1)c1c[nH]c2ccc(-c3ccc(F)cc3F)cc12	> 50	
O=C(NCC1CCNCC1)c1cc2ccc(-c3ccc(OC(F)(F)F)cc3)cc2[nH]1		IC50 (Genome polyprotein [1]): 10.7 µM; IC50 (Genome polyprotein [2]): 16 µM; EC68 (Zika virus): > 10 µM; CC50 (U-87 MG): > 10 µM
O=C(NC1CCNCC1)c1coc2cc(-c3ccoc3)ccc12	2.86	
CC(C)(C)c1ccc(-c2cc3[nH]cc(C(=O)NC4CCNCC4)c3cc2-c2ccc(C(C)(C)C)cc2)cc1	4.5	
O=C(NCC1CCNCC1)c1cc2cc(-c3ccc(N4CCOCC4)cc3)ccc2[nH]1	33	
NCc1ccc(-c2ccc3c(C(=O)NCC4CCNCC4)c[nH]c3c2)cc1	> 50	
Cc1ccc(-c2ccc3c(C(=O)NCC4CCNCC4)c[nH]c3c2)cc1	48.9	IC50 (Genome polyprotein [1]): > 50 µM; IC50 (Genome polyprotein [2]): > 50 µM
N#Cc1ccc(-c2ccc3c(C(=O)NCC4CCNCC4)c[nH]c3c2)cc1	21.8	IC50 (Genome polyprotein [1]): 12 µM; IC50 (Genome polyprotein [2]): 50.5 µM
